According to ChEMBL document CHEMBL2163301, “Substrates for efficient fluorometric screening employing the NAD-dependent sirtuin 5 lysine deacylase (KDAC) enzyme” (J Med Chem, 2012):
The source made the active and inactive calls. The calls are words filed in the database; no cut-off is given here. *1 amine or outer side, *2 acyl side, *3 side chain or, on linkers, in order; H or OH if unused. Where a SMILES comes first, the peptide text is derived from it. The star is where a group is joined. AMC = Cc1cc(=O)oc2cc(N*)ccc12; Suc = O=C(CCC(=O)[*:2])[*:1]

These molecules were tested against T1, NAD-dependent protein deacetylase sirtuin-1 (Homo sapiens) (UniProt Q96EB6) (assay: Activity of human truncated SIRT1-GST fusion protein at 50 uM after 1 hr by trypsin developer-based fluorescence assay).
T1 sequence (whole entry): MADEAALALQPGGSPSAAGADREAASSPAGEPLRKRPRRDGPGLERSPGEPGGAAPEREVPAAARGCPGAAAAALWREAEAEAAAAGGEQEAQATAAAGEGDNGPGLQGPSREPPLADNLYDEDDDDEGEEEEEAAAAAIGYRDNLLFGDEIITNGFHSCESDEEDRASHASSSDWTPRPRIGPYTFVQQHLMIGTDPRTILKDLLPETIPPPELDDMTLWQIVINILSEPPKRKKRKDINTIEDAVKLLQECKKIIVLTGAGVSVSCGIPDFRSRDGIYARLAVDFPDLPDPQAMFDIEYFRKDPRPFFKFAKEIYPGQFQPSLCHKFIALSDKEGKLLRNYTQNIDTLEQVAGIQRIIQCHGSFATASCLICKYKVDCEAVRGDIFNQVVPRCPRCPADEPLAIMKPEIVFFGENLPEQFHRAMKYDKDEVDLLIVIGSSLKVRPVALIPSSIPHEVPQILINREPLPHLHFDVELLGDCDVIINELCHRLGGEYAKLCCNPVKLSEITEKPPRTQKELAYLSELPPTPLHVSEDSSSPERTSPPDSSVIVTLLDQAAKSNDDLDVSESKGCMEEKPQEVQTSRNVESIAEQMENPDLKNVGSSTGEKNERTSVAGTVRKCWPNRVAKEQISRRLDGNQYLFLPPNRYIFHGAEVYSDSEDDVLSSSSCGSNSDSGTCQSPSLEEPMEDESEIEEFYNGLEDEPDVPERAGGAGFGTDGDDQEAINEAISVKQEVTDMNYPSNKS
Procedure, shortened: (§1)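 Acetylated substrates were each treated with commercial full-length His-tagged SIRT1 or truncated SIRT1-GST fusion, with NAD, in Tris-Cl pH 8.0 buffer containing BSA. End point: 1 h at 37 °C, then nicotinamide (2 mM)/trypsin (0.4 mg/mL) developer for 15–30 min at room temperature. Fluorescence read at ex 360/em 460 nm against no-enzyme control wells.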

Q: How did the Activity turn out when `CC(=O)NCCCC[C@H](NC(=O)[C@H](CCCCN)NC(=O)[C@H](Cc1cnc[nH]1)NC(=O)[C@H](CCCNC(=N)N)NC(C)=O)C(=O)Nc1ccc2c(C)cc(=O)oc2c1` (Ac-RHKK(Ac)-{AMC}) was run?
A: The Activity was “inactive”.

Each molecule was assayed against T1, NAD-dependent protein deacetylase sirtuin-1 (Homo sapiens) (assay: Activity of human full length SIRT1 enzyme at 50 uM after 1 hr by trypsin developer-based fluorescence assay).
Procedure, shortened: as §1

Q: For `CC(=O)NCCCC[C@H](NC(=O)[C@H](CCCCN)NC(=O)[C@H](Cc1cnc[nH]1)NC(=O)[C@H](CCCNC(=N)N)NC(C)=O)C(=O)Nc1ccc2c(C)cc(=O)oc2c1` (Ac-RHKK(Ac)-{AMC}), which Activity is on record?
A: The Activity was “inactive”.

The molecules below were run against T2, NAD-dependent protein deacetylase sirtuin-7 (Homo sapiens) (UniProt Q9NRC8) (assay: Activity of recombinant human SIRT7 assessed as deacylation of compound at 50 uM after 1 hr by trypsin developer-based fluorescence assay).
T2 sequence (whole entry): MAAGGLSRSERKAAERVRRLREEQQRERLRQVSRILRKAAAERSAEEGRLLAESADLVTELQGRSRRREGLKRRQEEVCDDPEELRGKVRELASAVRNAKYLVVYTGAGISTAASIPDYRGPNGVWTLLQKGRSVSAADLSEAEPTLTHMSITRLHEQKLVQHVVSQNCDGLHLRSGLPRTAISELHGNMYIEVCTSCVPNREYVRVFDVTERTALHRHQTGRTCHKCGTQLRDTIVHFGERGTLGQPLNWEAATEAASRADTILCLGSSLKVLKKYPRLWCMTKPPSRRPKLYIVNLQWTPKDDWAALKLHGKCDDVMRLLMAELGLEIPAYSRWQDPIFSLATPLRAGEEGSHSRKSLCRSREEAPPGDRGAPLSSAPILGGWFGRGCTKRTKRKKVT
Procedure, shortened: (§2)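 Recombinant sirtuin at 1 μg per 50 μL reaction, with SIRT1-GST fusion as the SIRT1 source. Fluorogenic substrate and NAD incubated in Tris-Cl buffer pH 8.0 with BSA (1 mg/mL) for 1 h at 37 °C. Developer with nicotinamide (2 mM) and trypsin (0.4 mg/mL) added, 15–30 min at room temperature. Fluorescence read at ex 360/em 460 nm and normalized to no-enzyme wells. At least two experiments in duplicate.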

Q: With `CC(=O)N[C@@H](CC(C)C)C(=O)NCC(=O)N[C@@H](CCCCNC(=O)CCC(=O)O)C(=O)Nc1ccc2c(C)cc(=O)oc2c1` (Ac-Leu-Gly-Lys(Suc)-{AMC}) as the molecule, how does the Activity read?
A: The Activity was “inactive”.

Q: `CC(=O)NCCCC[C@H](NC(=O)[C@H](CCCCN)NC(=O)[C@H](Cc1cnc[nH]1)NC(=O)[C@H](CCCNC(=N)N)NC(C)=O)C(=O)Nc1ccc2c(C)cc(=O)oc2c1` (Ac-RHKK(Ac)-{AMC}) was tested. Which Activity did it give?
A: Its Activity is “inactive”.

The molecules below were run against T1, NAD-dependent protein deacetylase sirtuin-1 (Homo sapiens) (assay: Activity of human SIRT1 assessed as deacylation of compound at 50 uM after 1 hr by trypsin developer-based fluorescence assay).
Procedure, shortened: as §2

Q: Which Activity does the source give for `CC(=O)NCCCC[C@H](NC(=O)[C@H](CCCCN)NC(=O)[C@H](Cc1cnc[nH]1)NC(=O)[C@H](CCCNC(=N)N)NC(C)=O)C(=O)Nc1ccc2c(C)cc(=O)oc2c1` (Ac-RHKK(Ac)-{AMC}) here?
A: Its Activity is “Active”.

The molecules below were run against NAD-dependent protein deacylase sirtuin-6 (Homo sapiens) (UniProt Q8N6T7) (assay: Activity of human SIRT6 assessed as deacylation of compound at 50 uM after 1 hr by trypsin developer-based fluorescence assay).
Chain of NAD-dependent protein deacylase sirtuin-6 (Homo sapiens) (Q8N6T7 whole entry): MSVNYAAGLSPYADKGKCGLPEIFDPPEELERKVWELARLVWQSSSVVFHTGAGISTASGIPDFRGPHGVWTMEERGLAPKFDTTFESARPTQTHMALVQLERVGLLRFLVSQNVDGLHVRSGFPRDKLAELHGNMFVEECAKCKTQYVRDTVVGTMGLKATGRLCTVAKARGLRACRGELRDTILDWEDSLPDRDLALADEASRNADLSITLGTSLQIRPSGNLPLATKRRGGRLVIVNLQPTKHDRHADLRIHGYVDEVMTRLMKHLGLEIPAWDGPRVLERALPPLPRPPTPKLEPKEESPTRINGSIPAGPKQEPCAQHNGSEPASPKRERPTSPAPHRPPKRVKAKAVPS
Procedure, shortened: as §2

Q: For `CC(=O)N[C@@H](CC(C)C)C(=O)NCC(=O)N[C@@H](CCCCNC(=O)CCC(=O)O)C(=O)Nc1ccc2c(C)cc(=O)oc2c1` (Ac-Leu-Gly-Lys(Suc)-{AMC}), which Activity is on record?
A: The Activity was “inactive”.

Q: How did the Activity turn out when `CC(=O)NCCCC[C@H](NC(=O)[C@H](CCCCN)NC(=O)[C@H](Cc1cnc[nH]1)NC(=O)[C@H](CCCNC(=N)N)NC(C)=O)C(=O)Nc1ccc2c(C)cc(=O)oc2c1` (Ac-RHKK(Ac)-{AMC}) was run?
A: The Activity was “inactive”.

These molecules were tested against T3, NAD-dependent protein deacetylase sirtuin-2 (Homo sapiens) (UniProt Q8IXJ6) (assay: Activity of human SIRT2 assessed as deacylation of compound at 50 uM after 1 hr by trypsin developer-based fluorescence assay).
T3 sequence (whole entry): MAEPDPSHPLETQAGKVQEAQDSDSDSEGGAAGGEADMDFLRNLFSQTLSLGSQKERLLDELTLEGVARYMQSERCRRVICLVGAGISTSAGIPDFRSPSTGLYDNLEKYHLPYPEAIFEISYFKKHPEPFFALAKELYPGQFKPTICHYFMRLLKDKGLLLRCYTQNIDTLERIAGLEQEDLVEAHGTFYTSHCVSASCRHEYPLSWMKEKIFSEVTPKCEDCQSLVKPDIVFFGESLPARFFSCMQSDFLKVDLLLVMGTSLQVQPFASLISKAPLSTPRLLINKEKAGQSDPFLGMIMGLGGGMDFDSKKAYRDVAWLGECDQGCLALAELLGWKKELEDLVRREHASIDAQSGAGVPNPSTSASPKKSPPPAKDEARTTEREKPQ
Procedure, shortened: as §2

Q: How did the Activity turn out when `CC(=O)NCCCC[C@H](NC(=O)[C@H](CCCCN)NC(=O)[C@H](Cc1cnc[nH]1)NC(=O)[C@H](CCCNC(=N)N)NC(C)=O)C(=O)Nc1ccc2c(C)cc(=O)oc2c1` (Ac-RHKK(Ac)-{AMC}) was run?
A: The Activity was “Active”.

What follows are molecules tested against T4, NAD-dependent protein lipoamidase sirtuin-4, mitochondrial (Homo sapiens) (UniProt Q9Y6E7) (assay: Activity of recombinant human SIRT4 assessed as deacylation of compound at 50 uM after 1 hr by trypsin developer-based fluorescence assay).
T4 sequence (whole entry): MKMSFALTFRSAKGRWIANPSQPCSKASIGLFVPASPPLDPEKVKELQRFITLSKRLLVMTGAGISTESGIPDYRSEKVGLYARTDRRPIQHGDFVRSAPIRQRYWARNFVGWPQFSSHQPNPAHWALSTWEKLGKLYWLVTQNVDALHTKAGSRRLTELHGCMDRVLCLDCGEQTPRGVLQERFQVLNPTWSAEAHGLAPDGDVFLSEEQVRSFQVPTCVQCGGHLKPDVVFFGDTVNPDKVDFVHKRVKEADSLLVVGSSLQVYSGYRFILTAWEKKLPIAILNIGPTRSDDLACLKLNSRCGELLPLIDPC
Procedure, shortened: as §2

Q: For `CC(=O)N[C@@H](CC(C)C)C(=O)NCC(=O)N[C@@H](CCCCNC(=O)CCC(=O)O)C(=O)Nc1ccc2c(C)cc(=O)oc2c1` (Ac-Leu-Gly-Lys(Suc)-{AMC}), which Activity is on record?
A: Its Activity is “inactive”.

Q: How did the Activity turn out when `CC(=O)NCCCC[C@H](NC(=O)[C@H](CCCCN)NC(=O)[C@H](Cc1cnc[nH]1)NC(=O)[C@H](CCCNC(=N)N)NC(C)=O)C(=O)Nc1ccc2c(C)cc(=O)oc2c1` (Ac-RHKK(Ac)-{AMC}) was run?
A: Its Activity is “inactive”.

Each molecule was assayed against NAD-dependent protein deacylase sirtuin-5, mitochondrial (Homo sapiens) (UniProt Q9NXA8) (assay: Activity of human SIRT5 assessed as deacylation of compound at 50 uM after 1 hr by trypsin developer-based fluorescence assay).
Chain of NAD-dependent protein deacylase sirtuin-5, mitochondrial (Homo sapiens) (Q9NXA8 37-310 limits assumed): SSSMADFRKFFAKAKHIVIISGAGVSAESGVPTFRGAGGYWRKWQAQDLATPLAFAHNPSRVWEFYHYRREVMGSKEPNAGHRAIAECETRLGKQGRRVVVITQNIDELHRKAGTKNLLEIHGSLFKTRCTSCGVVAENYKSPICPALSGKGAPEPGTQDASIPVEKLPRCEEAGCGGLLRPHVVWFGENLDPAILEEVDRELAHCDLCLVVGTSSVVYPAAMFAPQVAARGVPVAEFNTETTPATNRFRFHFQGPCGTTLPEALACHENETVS
Procedure, shortened: as §2

Q: `CC(=O)N[C@@H](CC(C)C)C(=O)NCC(=O)N[C@@H](CCCCNC(=O)CCC(=O)O)C(=O)Nc1ccc2c(C)cc(=O)oc2c1` (Ac-Leu-Gly-Lys(Suc)-{AMC}) was tested. Which Activity did it give?
A: The Activity was “Active”.

Q: With `CC(=O)NCCCC[C@H](NC(=O)[C@H](CCCCN)NC(=O)[C@H](Cc1cnc[nH]1)NC(=O)[C@H](CCCNC(=N)N)NC(C)=O)C(=O)Nc1ccc2c(C)cc(=O)oc2c1` (Ac-RHKK(Ac)-{AMC}) as the molecule, how does the Activity read?
A: Its Activity is “inactive”.

These molecules were tested against T5, NAD-dependent protein deacetylase sirtuin-3, mitochondrial (Homo sapiens) (UniProt Q9NTG7) (assay: Activity of human SIRT3 assessed as deacylation of compound at 50 uM after 1 hr by trypsin developer-based fluorescence assay).
T5 sequence (whole entry): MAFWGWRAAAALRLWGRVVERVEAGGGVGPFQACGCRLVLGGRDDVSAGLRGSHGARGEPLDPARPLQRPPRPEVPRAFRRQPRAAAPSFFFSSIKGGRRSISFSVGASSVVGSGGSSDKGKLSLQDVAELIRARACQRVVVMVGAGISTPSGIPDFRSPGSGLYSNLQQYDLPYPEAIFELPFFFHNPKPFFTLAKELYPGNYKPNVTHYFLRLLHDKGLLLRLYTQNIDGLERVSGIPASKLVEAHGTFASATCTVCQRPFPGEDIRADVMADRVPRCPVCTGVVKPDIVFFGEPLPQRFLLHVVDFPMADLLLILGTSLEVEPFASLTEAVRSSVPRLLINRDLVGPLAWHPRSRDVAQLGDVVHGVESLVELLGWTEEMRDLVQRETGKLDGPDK
Procedure, shortened: as §2

Q: For `CC(=O)NCCCC[C@H](NC(=O)[C@H](CCCCN)NC(=O)[C@H](Cc1cnc[nH]1)NC(=O)[C@H](CCCNC(=N)N)NC(C)=O)C(=O)Nc1ccc2c(C)cc(=O)oc2c1` (Ac-RHKK(Ac)-{AMC}), which Activity is on record?
A: Its Activity is “Active”.
